Like-named read-outs stand apart in the source and are kept apart here.
Experiments:
GABAA receptor = settings: cited from earlier work
[1] = target: T1, α1β2γ2s GABAA receptor (rat subunits expressed in Xenopus laevis oocytes) (Rattus norvegicus, UniProt P18508+P62813+P63138); type: cell-based
α4β3γ1 GABAA receptor = settings: insulin, α4β3γ1 isoform; ref [40]; cited from earlier work
[2] = target: T1, α1β2γ2s GABAA receptor (rat subunits expressed in Xenopus laevis oocytes); type: cell-based; remark: listed apart in the source
Method in brief: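 Rat α1, β2, γ2S cRNAs injected 1:1:1 into defolliculated stage IV–V Xenopus laevis oocytes, kept 2–3 days at 18°C. Two-electrode voltage clamp at −60 mV, room temperature, Ca-free frog Ringer's pH 7.5. […] Percent change from control peak; t-test.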

GABAA receptors = settings: ref Wan et al. [39], cited from earlier work

T1 sequence (P62813 28-455): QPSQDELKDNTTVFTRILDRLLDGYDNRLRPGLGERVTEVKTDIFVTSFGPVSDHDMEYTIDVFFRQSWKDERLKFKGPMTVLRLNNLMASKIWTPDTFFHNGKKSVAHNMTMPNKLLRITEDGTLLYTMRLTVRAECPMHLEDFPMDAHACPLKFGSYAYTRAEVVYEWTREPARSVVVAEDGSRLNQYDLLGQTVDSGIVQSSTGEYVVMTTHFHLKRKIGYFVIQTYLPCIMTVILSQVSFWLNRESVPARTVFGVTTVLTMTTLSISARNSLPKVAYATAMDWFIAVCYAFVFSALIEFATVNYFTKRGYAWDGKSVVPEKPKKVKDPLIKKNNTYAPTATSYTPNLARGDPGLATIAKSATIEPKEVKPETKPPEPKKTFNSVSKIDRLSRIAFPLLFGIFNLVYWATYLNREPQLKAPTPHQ
T1 sequence (P63138 26-474): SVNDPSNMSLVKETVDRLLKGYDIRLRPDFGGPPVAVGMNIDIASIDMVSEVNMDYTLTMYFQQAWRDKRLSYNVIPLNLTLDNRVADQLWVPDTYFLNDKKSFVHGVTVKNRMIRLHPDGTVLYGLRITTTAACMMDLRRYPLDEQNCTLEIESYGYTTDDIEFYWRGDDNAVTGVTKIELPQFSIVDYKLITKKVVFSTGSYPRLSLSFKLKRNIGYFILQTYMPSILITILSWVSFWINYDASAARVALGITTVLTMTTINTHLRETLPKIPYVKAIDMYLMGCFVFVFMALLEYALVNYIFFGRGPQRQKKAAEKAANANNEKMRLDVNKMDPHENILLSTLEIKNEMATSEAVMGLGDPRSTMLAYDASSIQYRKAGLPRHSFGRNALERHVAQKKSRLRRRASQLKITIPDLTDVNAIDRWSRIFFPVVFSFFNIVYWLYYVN
T1 sequence (P18508 39-466): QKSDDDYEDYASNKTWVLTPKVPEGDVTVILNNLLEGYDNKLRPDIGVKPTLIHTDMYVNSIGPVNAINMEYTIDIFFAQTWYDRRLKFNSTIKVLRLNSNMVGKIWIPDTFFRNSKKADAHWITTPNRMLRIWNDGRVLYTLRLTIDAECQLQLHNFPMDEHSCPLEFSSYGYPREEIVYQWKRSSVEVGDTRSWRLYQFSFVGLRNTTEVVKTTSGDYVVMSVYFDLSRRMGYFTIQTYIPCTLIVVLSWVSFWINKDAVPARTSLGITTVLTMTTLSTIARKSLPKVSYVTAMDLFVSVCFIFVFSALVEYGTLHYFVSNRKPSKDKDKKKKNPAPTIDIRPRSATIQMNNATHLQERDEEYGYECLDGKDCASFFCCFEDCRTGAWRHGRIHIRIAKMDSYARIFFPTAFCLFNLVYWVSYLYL

## CN1CCc2cc3c(cc2[C@H]1[C@@H]1OC(=O)c2c1ccc1c2OCO1)OCO3 [bicuculline]
GABAA receptor; rightward shift in GABA EC50, no significant effect on maximal current, ref [2]
  type of GABAA antagonism: typical competitive inhibitor

## insulin: pancreatic peptide hormone; bovine form (cat I-5500) from Sigma, dissolved in 0.1% acetic acid
[1]; 100 nM insulin, GABA dose response 0.1 µM to 1 mM
  maximal current with insulin, % of maximal: 99 ± 13%
α4β3γ1 GABAA receptor
  type of inhibition: mixed type inhibition
[2]; 1 nM insulin + 1 µM GABA
  effect of insulin on GABA induced current: inhibits currents elicited by 1 µM GABA
[2]; 1 nM insulin, then 1 µM GABA only
  reversibility of the inhibitory effect of insulin: reversible
[2]; 100 nM insulin
  saturating insulin concentration: at or near saturating
[2]; 100 nM insulin + 1 µM GABA
  effect of insulin on GABA induced current: inhibits currents elicited by 1 µM GABA
[2]; 100 nM insulin + 100 µM GABA
  effect of insulin on GABA induced current: no significant effect
[2]; 100 nM insulin co-applied with 100 µM GABA (near saturating), not significant
  percent change in GABA induced current: −0.33 ± 2.0%
[2]; insulin co-applied with low (EC30–50) concentrations of GABA
  inhibition of GABA induced current: about 38%
[2]; stated in discussion, from insulin dose response
  affinity of insulin for the GABA receptor: nanomolar affinity for the GABA receptor
GABAA receptors; 500 nM insulin
  incubation time required for potentiating effect: at least 10 minutes
GABAA receptors; incubation at least 10 minutes
  insulin concentration required for potentiating effect: 500 nM

## c1ccc2c(c1)Cc1ccccc1-n1c-2nnc1N1CCNCC1 [pitrazepin]
GABAA receptor; similar effects and shifts in GABA dose response curves, ref [14]
  type of GABAA antagonism: competitive inhibitors of the GABAA receptor

## COc1c(O[C@@H]2O[C@H](CO)[C@@H](O)[C@H](O)[C@H]2O)cc2c(c1OC)-c1ccc(SC)c(=O)cc1[C@@H](NC(C)=O)CC2 [thiocolchicoside]
GABAA receptor; similar effects and shifts in GABA dose response curves, ref [11]
  type of GABAA antagonism: competitive inhibitors of the GABAA receptor

## NCCCC(=O)O [GABA, γ-aminobutyric acid, reference compound]
[1]; concentration used for insulin dose response
  approximate EC30 of GABA: ~1 µM
